Assays:
[1] = Time from injection to 95% recovery of the twitch response at the ED95 dose in male Rhesus monkey.; type: functional, Cercopithecidae
Summary of the method: (§1)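 Anesthetized, ventilated male rhesus monkeys received sequential iv bolus doses with extensor digitorum twitch recorded. Onset is injection to peak twitch inhibition. Duration is injection to 95% twitch recovery. Values at the ED95 were read from plots of onset or duration vs dose. Means ± SE across animals.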

[2] = Dose required for 93% suppression of the twitch response at the extensor digitorum in male Rhesus monkey; type: functional; details: Cercopithecidae
Summary of the method: (§2)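 Adult male rhesus monkeys (8–15 kg) under ketamine (5 mg/kg i.m.) and pentobarbital (2–5 mg/kg iv) induction, then N2O 60%/O2 40%/halothane 0.5–1%, ventilated, core temperature 37–38 °C. Twitch of extensor digitorum was recorded after ≥20 min stable baseline. Sequential iv bolus doses from 0.03 to 6.4 mg/kg. Per-animal ED95 came from log-probability regression of dose vs % block. Other lines give the single dose tested with its % block.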

[3] = Time from injection to peak inhibition of twitch response at the ED95 dose in male Rhesus monkey.; type: functional, Cercopithecidae; summary of the method: as §1
[4] = Selectivity index is changes in heart rate(cv dose) to the suppression of twitch response (ED95) in male Rhesus monkey; type: functional, Cercopithecidae
Summary of the method: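 Same anesthetized male rhesus preparation, with blood pressure, heart rate and EKG recorded alongside twitch during sequential iv doses up to 6.4 mg/kg. Cardiovascular threshold dose is the dose giving ≥10% change in heart rate or mean arterial pressure. Index = mean threshold dose / mean ED95 (extensor digitorum).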

[5] = Dose required for 91% suppression of the twitch response at the extensor digitorum in male Rhesus monkey; type: functional; details: Cercopithecidae; summary of the method: as §2
[6] = Dose required for 80% suppression of the twitch response at the extensor digitorum in male Rhesus monkey; type: functional; details: Cercopithecidae; summary of the method: as §2
[7] = Dose required for 95% suppression of the twitch response at the extensor digitorum in male Rhesus monkey.; type: functional, Cercopithecidae; details: Cercopithecidae; read-out: ED95; summary of the method: as §2
[8] = Time from injection to peak inhibition of twitch response at a dose of 0.2 mg/kg in male Rhesus monkey was evaluated; type: functional, Cercopithecidae
Summary of the method: (§3)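 Single iv bolus of 0.2 or 0.4 mg/kg in anesthetized, ventilated male rhesus monkeys, with extensor digitorum twitch recorded. Onset taken from injection to peak twitch inhibition at the given dose. Means ± SE, N = number of animals.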

[9] = Time from injection to peak inhibition of twitch response at a dose of 0.4 mg/kg in male Rhesus monkey was evaluated; type: functional, Cercopithecidae; summary of the method: as §3
[10] = Time from injection to 95% recovery of twitch response at a dose of 0.2 mg/kg in male Rhesus monkey was evaluated
[11] = Time from injection to 95% recovery of twitch response at a dose of 0.4 mg/kg in male Rhesus monkey was evaluated
[12] = Dose required for 100% suppression of the twitch response at the extensor digitorum in male Rhesus monkey; type: functional; details: Cercopithecidae; summary of the method: as §2
[13] = Dose required for 41% suppression of the twitch response at the extensor digitorum in male Rhesus monkey; type: functional; details: Cercopithecidae; summary of the method: as §2

Compound | Duration [1] | Onset [3] | Selectivity index [4] | further results
COc1cc(C2c3c(cc(OC)c(OC)c3OC)CC[N@@+]2(C)CCCOC(=O)/C(Cl)=C/C(=O)OCCC[N@+]2(C)CCc3cc(OC)c(OC)c(OC)c3[C@H]2c2cc(OC)c(OC)c(OC)c2)cc(OC)c1OC.[Cl-].[Cl-] (some centres undefined) | 3.6 min | 45 s | 1 | ED95 [2]: 2 mg/kg
COc1cc2c(cc1OC)[C@H](c1cc(OC)c(OC)c(OC)c1)[N@@+](C)(CCCOC(=O)/C=C(\Cl)C(=O)OCCC[N@+]1(C)CCc3cc(OC)c(OC)c(OC)c3[C@H]1Cc1cc(OC)c(OC)c(OC)c1)CC2.[Cl-].[Cl-] | 13.3 min | 160 s | – | ED95 [5]: 0.05 mg/kg
COc1cc2c(cc1OC)[C@H](c1cc(OC)c(OC)c(OC)c1)[N@@+](C)(CCCOC(=O)CCCCCC(=O)OCCC[N@+]1(C)CCc3cc(OC)c(OC)cc3[C@H]1Cc1cc(OC)c(OC)c(OC)c1)CC2.[Cl-].[Cl-] | 7.1 min | 40 s | – | ED95 [6]: 0.2 mg/kg
COc1cc2c(cc1OC)[C@@H](c1cc(OC)c(OC)c(OC)c1)[N@+](C)(CCCOC(=O)CCCCCCC(=O)OCCC[N@+]1(C)CCc3cc(OC)c(OC)cc3[C@H]1Cc1cc(OC)c(OC)c(OC)c1)CC2.[Cl-].[Cl-] | 8.6 min | 75 s | 47 | ED95 [7]: 0.103 mg/kg; Onset [8]: 50 s; Onset [9]: 25 s; Duration [10]: 14.6 min; Duration [11]: 16.9 min
COc1cc2c(cc1OC)[C@H](c1cc(OC)c(OC)c(OC)c1)[N@@+](C)(CCCOC(=O)C[C@H](F)C(=O)OCCC[N@+]1(C)CCc3cc(OC)c(OC)cc3[C@H]1Cc1cc(OC)c(OC)c(OC)c1)CC2.[Cl-].[Cl-] | 35 min | 80 s | – | ED95 [12]: 0.05 mg/kg
COc1cc2c(cc1OC)[C@H](c1cc(OC)c(OC)c(OC)c1)[N@@+](C)(CCCOC(=O)/C(Cl)=C/C(=O)OCCC[N@+]1(C)CCc3cc(OC)c(OC)c(OC)c3[C@H]1Cc1cc(OC)c(OC)c(OC)c1)CC2.COc1cc2c(cc1OC)[C@H](c1cc(OC)c(OC)c(OC)c1)[N@@+](C)(CCCOC(=O)/C=C(\Cl)C(=O)OCCC[N@+]1(C)CCc3cc(OC)c(OC)c(OC)c3[C@H]1Cc1cc(OC)c(OC)c(OC)c1)CC2.[Cl-].[Cl-].[Cl-].[Cl-] | 6.5 min | 145 s | – | ED95 [13]: 0.05 mg/kg

Reference: ChEMBL document CHEMBL1145796, “Neuromuscular blocking activity and therapeutic potential of mixed-tetrahydroisoquinolinium halofumarates and halosuccinates in rhesus monkeys” (2003)
